Values after ≈ are worked out from the molar mass of the structure shown.
Key:
Staphylococcus aureus [1] = test: Antibacterial activity against Staphylococcus aureus 4220 after 24 hrs by two-fold serial dilution method; type: functional; conditions: RN4220, 24 h
Outline: (§1)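 Broth microdilution MIC. Bacteria were grown to mid-log phase in Mueller-Hinton broth, diluted 1000-fold, and inoculated at 10^5 CFU/mL. Compounds in DMSO (final ≤0.05%) were tested as two-fold serial dilutions from 64 to 0.25. Plates were incubated 24 h at 37 °C and growth read as absorbance at 650 nm. MIC = concentration completely inhibiting growth. Experiments were run three times.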

Staphylococcus aureus [2] = test: Antibacterial activity against quinolone-resistant Staphylococcus aureus isolate CCARM 3505 after 24 hrs by two-fold serial dilution method; type: functional; conditions: isolate CCARM 3505, 24 h; outline: as §1
Staphylococcus aureus [3] = test: Antibacterial activity against methicillin-resistant Staphylococcus aureus isolate CCARM 3167 after 24 hrs by two-fold serial dilution method; type: functional; conditions: isolate CCARM 3167, 24 h
Streptococcus mutans = test: Antibacterial activity against Streptococcus mutans 3289 after 24 hrs by two-fold serial dilution method; type: functional; conditions: Streptococcus mutans, 3289, 24 h
Candida albicans = test: Antifungal activity against Candida albicans 7535 after 24 hrs by two-fold serial dilution method; type: functional; conditions: Candida albicans, 7535, 24 h
Escherichia coli = test: Antibacterial activity against Escherichia coli 1924 after 24 hrs by two-fold serial dilution method; type: functional; conditions: Escherichia coli, 1924, 24 h
Outline: (§2)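 Bacteria grown to mid-log phase in Mueller-Hinton broth, diluted 1000-fold, and inoculated at 10^5 CFU/mL. Compounds were dissolved in DMSO (final ≤0.05%) and two-fold serially diluted. MIC was the lowest concentration giving complete growth inhibition after 24 h at 37 °C, with growth read as absorbance at 650 nm. Each experiment was run three times.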

Pseudomonas aeruginosa = test: Antibacterial activity against Pseudomonas aeruginosa 2742 after 24 hrs by two-fold serial dilution method; type: functional; conditions: Pseudomonas aeruginosa, 2742, 24 h; outline: as §2
Salmonella typhimurium = test: Antibacterial activity against Salmonella typhimurium 2421 after 24 hrs by two-fold serial dilution method; type: functional, Salmonella enterica subsp. enterica serovar Typhimurium; conditions: Salmonella enterica, 2421, 24 h; outline: as §2
L02 = test: Cytotoxicity against human L02 cells assessed as growth inhibition after 24 hrs by MTT assay; type: cell-based; conditions: L02, 24 h

SMILES | MIC (Staphylococcus aureus [1]) | MIC (Staphylococcus aureus [2]) [µg/mL] | MIC (Staphylococcus aureus [3]) | MIC (Streptococcus mutans) [µg/mL] | MIC (Candida albicans) [µg/mL] | MIC (Escherichia coli) [µg/mL] | MIC (Pseudomonas aeruginosa) [µg/mL] | MIC (Salmonella typhimurium) [µg/mL] | IC50 (L02) [µM]
CN(C)C1=NC(c2ccc(/C=C/C(=O)c3ccccc3Br)cc2)N=C(N)N1 (stereo not drawn) | 64 µg/mL | 32 (≈ 75.1 µM) | 32 µg/mL | 16 (≈ 37.5 µM) | 32 (≈ 75.1 µM) | 64 (≈ 150 µM) | > 64 | > 64 | 
CN(C)C1=NC(c2ccc3cc(OCC(=O)c4ccccc4)ccc3c2)N=C(N)N1 (stereo not drawn) | 32 µg/mL | 32 (≈ 79.7 µM) | 32 µg/mL | 64 (≈ 159 µM) | 32 (≈ 79.7 µM) | 64 (≈ 159 µM) | > 64 | > 64 | 
COc1cccc(C(=O)/C=C/c2ccc(C3N=C(N)NC(N(C)C)=N3)cc2)c1 (stereo not drawn) | 32 µg/mL | 16 (≈ 42.4 µM) | 16 µg/mL | 16 (≈ 42.4 µM) | 16 (≈ 42.4 µM) | 16 (≈ 42.4 µM) | > 64 | > 64 | 
COc1c(N2CCNC(C)C2)c(F)cc2c(=O)c(C(=O)O)cn(C3CC3)c12 (stereo not drawn) [GATIFLOXACIN] | 0.25 µg/mL | 8 (≈ 21.3 µM) | 2 µg/mL | 0.25 (≈ 0.666 µM) | 0.5 (≈ 1.33 µM) | 2 (≈ 5.33 µM) | 1 (≈ 2.66 µM) |  | 
OC(Cn1cncn1)(Cn1cncn1)c1ccc(F)cc1F [FLUCONAZOLE] |  |  |  | 1 (≈ 3.27 µM) |  |  |  |  | 
Cc1ccc(COc2ccc(C3N=C(N)NC(N(C)C)=N3)cc2)cc1 (stereo not drawn) | 32 µg/mL | 32 (≈ 94.8 µM) | 32 µg/mL | 16 (≈ 47.4 µM) | 16 (≈ 47.4 µM) | 16 (≈ 47.4 µM) | > 64 | > 64 | 
CN(C)C1=NC(c2ccc(/C=C/C(=O)c3ccc(Cl)cc3Cl)cc2)N=C(N)N1 (stereo not drawn) | 19.3 µM | 8 (≈ 19.2 µM) | 19.3 µM | 4 (≈ 9.61 µM) | 8 (≈ 19.2 µM) | 8 (≈ 19.2 µM) | 64 (≈ 154 µM) | > 64 | 45.1
CN(C)C1=NC(c2ccc3cc(OCC(=O)c4ccc(Br)cc4)ccc3c2)N=C(N)N1 (stereo not drawn) | 16.7 µM | 4 (≈ 8.33 µM) | 8.35 µM | 8 (≈ 16.7 µM) | 16 (≈ 33.3 µM) | 8 (≈ 16.7 µM) | 64 (≈ 133 µM) | 64 (≈ 133 µM) | 58.7
CN(C)C1=NC(c2ccc(/C=C/C(=O)c3ccccc3)cc2)N=C(N)N1 (stereo not drawn) | 32 µg/mL | 32 (≈ 92.1 µM) | 32 µg/mL | 32 (≈ 92.1 µM) | 32 (≈ 92.1 µM) | 64 (≈ 184 µM) | > 64 | > 64 | 
CN(C)C1=NC(c2ccc(OCC(=O)c3ccc(Br)cc3)cc2)N=C(N)N1 (stereo not drawn) | 32 µg/mL | 64 (≈ 149 µM) | 32 µg/mL | 32 (≈ 74.4 µM) | 32 (≈ 74.4 µM) | 64 (≈ 149 µM) | > 64 | > 64 | 
CN(C)C1=NC(c2ccc(/C=C/C(=O)c3ccc(F)cc3)cc2)N=C(N)N1 (stereo not drawn) | 32 µg/mL | 32 (≈ 87.6 µM) | 32 µg/mL | 16 (≈ 43.8 µM) | 32 (≈ 87.6 µM) | 32 (≈ 87.6 µM) | > 64 | > 64 | 
CN(C)C1=NC(c2ccc3cc(OCc4ccccc4F)ccc3c2)N=C(N)N1 (stereo not drawn) | 2 µg/mL | 4 (≈ 10.2 µM) | 2 µg/mL | 4 (≈ 10.2 µM) | 4 (≈ 10.2 µM) | 4 (≈ 10.2 µM) | 64 (≈ 163 µM) | 64 (≈ 163 µM) | 
COc1c(N2C[C@@H]3CCCN[C@@H]3C2)c(F)cc2c(=O)c(C(=O)O)cn(C3CC3)c12 [MOXIFLOXACIN] | 4 µg/mL | 1 (≈ 2.49 µM) |  |  |  |  | 0.5 (≈ 1.25 µM) |  | 
